# The source made the active and inactive calls. No cut-off for these calls is given here.
# Key:
# [1] = biological target: T1, Mu-type opioid receptor (Homo sapiens, UniProt P35372); experiment: Agonist activity at human opioid mu receptor expressed in CHO cells assessed as stimulation of [35S]-GTPgammaS binding at 10 uM; assay type: functional, cell-based
# Summary of the method: (§1)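 Agonist mode: membranes from CHO (κ, μ) or HEK293 (δ) cells expressing cloned human receptors, no agonist added, tested at up to 10 μM. [35S]GTP-γ-S (0.5 nM final) binding in HEPES pH 7.4, MgCl2, NaCl, EDTA, DTT, 200 μM GDP. Read by WGA SPA beads after 2 h (δ) or 4 h (κ, μ) at room temperature, then 4 °C overnight.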
# [2] = biological target: T2, Delta-type opioid receptor (Homo sapiens, UniProt P41143); experiment: Agonist activity at human opioid delta receptor expressed in HEK293 cells assessed as stimulation of [35S]-GTPgammaS binding at 10 uM; assay type: functional, cell-based; summary of the method: as §1
# [3] = biological target: T3, Kappa-type opioid receptor (Homo sapiens, UniProt P41145); experiment: Agonist activity at human opioid kappa receptor expressed in CHO cells assessed as stimulation of [35S]-GTPgammaS binding at 10 uM; assay type: functional, cell-based; summary of the method: as §1
# [4] = biological target: T2, Delta-type opioid receptor; experiment: Displacement of [3H]diprenorphine from human opioid delta receptor expressed in HEK293 cells after 120 mins by scintillation counting; assay type: cell-based
# Summary of the method: (§2)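 11-point curves, 0.01 nM–1 μM final. 120 min at 22 °C, then filtration and scintillation counting. Nonspecific binding set by 10 μM naltrexone. Four-parameter IC50; Ki by Cheng–Prusoff.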
# [5] = biological target: T3, Kappa-type opioid receptor; experiment: Displacement of [3H]diprenorphine from human opioid kappa receptor expressed in CHO cells after 120 mins by scintillation counting; assay type: cell-based; summary of the method: as §2
# [6] = test system: CHO; experiment: Selectivity ratio of Ki for human opioid mu receptor expressed in CHO cells to Ki for human opioid kappa receptor expressed in CHO cells; assay type: cell-based
# [7] = biological target: T1, Mu-type opioid receptor; experiment: Displacement of [3H]diprenorphine from human opioid mu receptor expressed in CHO cells after 120 mins by scintillation counting; assay type: cell-based; summary of the method: as §2
# [8] = test system: HEK293; experiment: Selectivity ratio of Ki for human opioid delta receptor expressed in HEK293 cells to Ki for human opioid kappa receptor expressed in CHO cells; assay type: cell-based
# [9] = biological target: T3, Kappa-type opioid receptor; experiment: Antagonist activity at human opioid kappa receptor expressed in CHO cells assessed as inhibition of U69593-induced [35S]GTP-gamma-S binding after 4 hrs by scintillation counting; assay type: functional, cell-based
# [10] = biological target: T2, Delta-type opioid receptor; experiment: Antagonist activity at human opioid delta receptor expressed in HEK293 cells assessed as inhibition of DPDPE-induced [35S]GTP-gamma-S binding after 4 hrs by scintillation counting; assay type: functional, cell-based
# [11] = test system: CHO; experiment: Selectivity ratio of Kb for human opioid mu receptor expressed in CHO cells to Kb for human opioid kappa receptor expressed in CHO cells; assay type: cell-based
# Summary of the method: (§3)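 Kb ratios from antagonist [35S]GTP-γ-S SPA on CHO (κ, μ) or HEK293 (δ) membranes. Agonists at about 80% maximal: U69,593 300 nM (κ), DAMGO 1 μM (μ), DPDPE 30 nM (δ). 11-point curves, top 1 or 10 μM. Nonspecific binding: NorBNI, naltrexone or naltriben, each 10 μM. Kb = IC50/(1+D/EC50); geometric means with SEM.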
# [12] = test system: Striatum; experiment: Drug uptake in rat striatum at 1 ug/kg, iv measured after 40 mins by LC/MS-MS analysis; assay type: ADME, organism-based; details: in vivo, 0.001 mg/kg
# Summary of the method: (§4)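 Groups of four rats received a single iv tracer dose and were killed 20 or 40 min later. Striatum was weighed, homogenized in 4 volumes acetonitrile/0.1% formic acid and centrifuged. The supernatant was diluted and analysed by LC/MS/MS against standards spiked into naive rat brain. %SUV = tissue amount/injected dose × 100.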
# [13] = test system: HEK293; experiment: Selectivity ratio of Kb for human opioid delta receptor expressed in HEK293 cells to Kb for human opioid kappa receptor expressed in CHO cells; assay type: cell-based; summary of the method: as §3
# [14] = biological target: T1, Mu-type opioid receptor; experiment: Antagonist activity at human opioid mu receptor expressed in CHO cells assessed as inhibition of DAMGO-induced [35S]GTP-gamma-S binding after 4 hrs by scintillation counting; assay type: functional, cell-based
# [15] = test system: Nucleic Acid; experiment: Ratio of drug uptake in striatum to cerebellum in rat at 30 ug/kg, iv measured after 40 mins by LC/MS/MS analysis; assay type: ADME, organism-based; details: in vivo, 0.03 mg/kg
# Summary of the method: (§5)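 Groups of four rats were given iv tracer and killed 20 or 40 min after dosing. Striatum (total binding) and cerebellum (nonspecific, null region) were extracted in acetonitrile/0.1% formic acid and quantified by LC/MS/MS. Binding potential was calculated as (striatum/cerebellum concentration) − 1.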
# [16] = test system: Striatum; experiment: Drug uptake in rat striatum at 30 ug/kg, iv measured after 40 mins by LC/MS-MS analysis; assay type: ADME, organism-based; details: in vivo, 0.03 mg/kg; summary of the method: as §4
# [17] = test system: Striatum; experiment: Drug uptake in rat striatum at 3 ug/kg, iv measured after 40 mins by LC/MS-MS analysis; assay type: ADME, organism-based; details: in vivo, 0.003 mg/kg; summary of the method: as §4
# [18] = test system: Striatum; experiment: Drug uptake in rat striatum at 1.5 ug/kg, iv measured after 40 mins by LC/MS-MS analysis; assay type: ADME, organism-based; details: in vivo, 0.0015 mg/kg
# Summary of the method: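 Groups of four rats received a single iv tracer dose and were killed 20 or 40 min later. Striatum was weighed, sonicated in 4 volumes of acetonitrile with 0.1% formic acid, and centrifuged. The supernatant was diluted with water and analysed by C18 LC/MS/MS (precursor-to-product ion transition) against standards spiked into naive rat brain. %SUV = (tissue amount / injected dose) × 100.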
# [19] = test system: Nucleic Acid; experiment: Ratio of drug uptake in striatum to cerebellum in rat at 1.5 ug/kg, iv measured after 40 mins by LC/MS/MS analysis; assay type: ADME, organism-based; details: in vivo, 0.0015 mg/kg
# Summary of the method: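 Rats (groups of four) given a single iv tracer dose, killed 20 or 40 min later. Striatum and cerebellum weighed, homogenised by ultrasonic probe in four volumes acetonitrile with 0.1% formic acid, centrifuged, supernatant diluted with water. Read-out is LC/MS/MS on C18 column monitoring precursor-to-product transitions, quantified against standards spiked into untreated rat brain. Binding potential = (striatum/cerebellum) − 1.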
# [20] = test system: Nucleic Acid; experiment: Ratio of drug uptake in striatum to cerebellum in rat at 3 ug/kg, iv measured after 40 mins by LC/MS/MS analysis; assay type: ADME, organism-based; details: in vivo, 0.003 mg/kg; summary of the method: as §5
# [21] = test system: Rattus norvegicus; experiment: In vivo receptor occupancy of opioid kappa in iv dosed rat striatum after 40 mins by 3-Chloro-4-[4-[ [ (2S)-2-(3-pyridyl)pyrrolidin-1-yl]methyl]phenoxy]- benzamide displacement assay; assay type: functional
# [22] = test system: Rattus norvegicus; experiment: Antinociceptive activity in po dosed rat assessed as reversal of agonist […]-induced pain by formalin test; assay type: functional
# [23] = test system: Rattus norvegicus; experiment: Reversal of […] in po dosed rat; assay type: functional
# T3 sequence (P41145 whole entry): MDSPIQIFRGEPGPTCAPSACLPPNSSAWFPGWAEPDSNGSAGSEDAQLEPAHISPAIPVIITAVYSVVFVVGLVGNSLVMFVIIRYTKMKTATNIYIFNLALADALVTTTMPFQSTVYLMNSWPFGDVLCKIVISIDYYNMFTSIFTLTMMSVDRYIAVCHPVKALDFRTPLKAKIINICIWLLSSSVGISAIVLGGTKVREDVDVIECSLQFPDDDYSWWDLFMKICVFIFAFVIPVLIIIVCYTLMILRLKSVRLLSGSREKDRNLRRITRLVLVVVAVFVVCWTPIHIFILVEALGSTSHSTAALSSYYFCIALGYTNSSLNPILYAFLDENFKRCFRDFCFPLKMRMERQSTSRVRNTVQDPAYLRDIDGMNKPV
# T1 sequence (P35372 whole entry): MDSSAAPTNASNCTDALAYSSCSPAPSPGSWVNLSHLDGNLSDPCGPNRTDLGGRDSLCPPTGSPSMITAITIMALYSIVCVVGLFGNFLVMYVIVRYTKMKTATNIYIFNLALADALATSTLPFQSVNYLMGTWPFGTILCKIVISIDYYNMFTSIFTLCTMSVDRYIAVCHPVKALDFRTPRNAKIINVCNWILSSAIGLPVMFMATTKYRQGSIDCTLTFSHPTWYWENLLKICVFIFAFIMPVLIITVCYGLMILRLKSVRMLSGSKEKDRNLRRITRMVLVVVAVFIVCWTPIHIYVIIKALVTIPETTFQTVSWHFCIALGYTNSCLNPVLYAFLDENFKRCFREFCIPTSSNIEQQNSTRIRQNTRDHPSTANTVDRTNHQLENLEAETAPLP
# T2 sequence (P41143 whole entry): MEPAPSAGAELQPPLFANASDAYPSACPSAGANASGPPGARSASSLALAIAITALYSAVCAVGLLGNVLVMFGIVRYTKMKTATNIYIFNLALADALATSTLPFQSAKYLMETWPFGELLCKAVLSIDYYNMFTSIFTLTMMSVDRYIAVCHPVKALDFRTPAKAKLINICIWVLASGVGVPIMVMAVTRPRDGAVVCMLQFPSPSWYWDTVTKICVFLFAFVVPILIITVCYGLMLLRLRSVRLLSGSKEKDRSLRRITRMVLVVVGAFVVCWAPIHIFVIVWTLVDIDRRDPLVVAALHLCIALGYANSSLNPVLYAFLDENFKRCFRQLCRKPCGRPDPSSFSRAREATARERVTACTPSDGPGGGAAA
SMILES,Activity [1],Activity [2],Activity [3],Ki [4] [nM],Ki [5] [nM],Ratio Ki [6],Ki [7] [nM],Ratio Ki [8],Kb [9] [nM],Kb [10] [nM],Ratio [11],Ratio [13],Kb [14] [nM],other results
CC(C)[C@@H](CN1CC[C@@](C)(c2cccc(O)c2)[C@@H](C)C1)NC(=O)[C@H]1Cc2ccc(O)cc2CN1,inactive,inactive,inactive,–,–,–,–,–,–,–,–,–,–,–
NC(=O)c1ccc(Oc2ccc(CN3CCC[C@@H]3c3cccnc3)cc2)c(Cl)c1,inactive,inactive,inactive,> 500,44.9,> 11,> 500,> 11,–,–,–,–,–,–
CC1(C)CN(Cc2ccc(Oc3ccc(C(N)=O)cn3)cc2)[C@@H]1c1ccccc1,inactive,inactive,inactive,> 500,1.05,–,43.1,–,2.46,338,15,137,36.6,SUV [12]: 270%
CC1(C)CN(Cc2ccc(Oc3ccc(C(N)=O)cn3)cc2)[C@H]1c1ccccc1,inactive,inactive,inactive,> 500,26.7,–,107,–,15.2,> 1000,3,> 65,43.8,–
Oc1ccc2c3c1O[C@H]1c4[nH]c5c(c4C[C@@]4(O)[C@@H](C2)N(CC2CC2)CC[C@]314)C[C@@]1(O)[C@H]2Cc3ccc(O)c4c3[C@@]1(CCN2CC1CC1)[C@H]5O4,inactive,inactive,inactive,–,–,–,–,–,–,–,–,–,–,–
NC(=O)c1ccc(Oc2ccc(CN3CCCC3c3cccnc3)cc2)nc1 (racemic),inactive,inactive,inactive,> 500,1.49,27,39.6,> 330,5.89,407,19,69,110,Ratio [15]: 2.2; SUV [16]: 13%
NC(=O)c1ccc(Oc2ccc(CN3CCCC3c3cccnc3)cc2)c(Cl)c1 (racemic),inactive,inactive,inactive,251,0.622,51,31.5,404,–,–,–,–,–,–
Cc1cc(C)cc([C@@H]2CCCN2Cc2ccc(Oc3ccc(C(N)=O)cc3F)cc2)c1 [ATICAPRANT],inactive,inactive,inactive,–,0.949,24,22.7,175,0.813,110,21,135,17.4,–
CC(C)[C@@H](CN1CC[C@@](C)(c2cccc(O)c2)[C@@H](C)C1)NC(=O)[C@H]1Cc2ccc(O)cc2CN1C,inactive,inactive,inactive,> 500,0.153,201,30.8,> 3200,0.162,619,69,3820,11.2,SUV [17]: 23%
COC(=O)N1CCN(C(=O)Cc2ccc(Cl)c(Cl)c2)[C@H](CN2CCCC2)C1,inactive,inactive,inactive,422,0.502,69,34.7,841,–,–,–,–,–,SUV [18]: 50%; Ratio [19]: 1.5
Cc1cc(C)cc([C@H]2CCCN2Cc2ccc(Oc3ccc(C(N)=O)cc3F)cc2)c1,inactive,inactive,inactive,165,14,7,101,12,44.8,220,2,5,69.6,–
NC(=O)c1ccc(Oc2ccc(CN3CCC[C@H]3c3cccc(F)c3)cc2)c(F)c1,inactive,inactive,inactive,211,0.565,63,35.8,373,1.57,293,14,187,21.3,Ratio [20]: 0.2; ED50 [21]: 0.06 mg/kg; ED50 [22]: 0.24 mg/kg; ED50 [23]: 30 mg/kg
NC(=O)c1ccc(Oc2ccc(CN3CCCC3c3cccc(F)c3)cc2)c(F)c1 (racemic),inactive,inactive,inactive,187,0.617,67,41.1,303,3.52,525,18,149,63.5,–
NC(=O)c1ccc(Oc2ccc(CNCc3ccccc3)cc2)nc1,inactive,inactive,inactive,27.6,1.78,1,2.43,16,4.33,60.3,1,14,3.8,–
NC(=O)c1ccc(Oc2ccc(CN3CCCC3c3ccccc3)cc2)nc1 (racemic),inactive,inactive,inactive,> 500,9.21,25,232,> 50,17,635,9,37,150,–
CC1(C)CN(Cc2ccc(Oc3ccc(C(N)=O)cn3)cc2)C1c1ccccc1 (racemic),inactive,inactive,inactive,> 500,1.41,–,52.7,–,–,–,–,–,–,–
NC(=O)c1ccc(Oc2ccc(CN3CCC[C@@H]3c3cccc(F)c3)cc2)c(F)c1,inactive,inactive,inactive,> 500,53.7,> 9,> 500,> 9,88.7,> 1000,> 5,> 5,> 500,–

# Reference: ChEMBL document CHEMBL1921714, “Discovery of aminobenzyloxyarylamides as κ opioid receptor selective antagonists: application to preclinical development of a κ opioid receptor antagonist receptor occupancy tracer” (J Med Chem, 2011)
